Measured values pooled from the literature.
Protocols differ between the studies behind these lines.
CDPK1: Calcium-dependent protein kinase 1 (CDPK1, Plasmodium falciparum, UniProt P62344)
Nuclear receptor subfamily 4 group A member 2: Nuclear receptor subfamily 4 group A member 2 (Homo sapiens, UniProt P43354)
P2RY14: P2Y purinoceptor 14 (P2RY14, Homo sapiens, UniProt Q15391)

C1=C/COCc2cc(ccc2OCCN2CCCC2)Nc2nccc(n2)-c2cccc(c2)COC/1
remaining binding (CDPK1; binding; 0.1 µM): 36%

CN1C(C(=O)Nc2ccccn2)=C(O)c2sc(Cl)cc2S1(=O)=O
ΔTm (Nuclear receptor subfamily 4 group A member 2; thermal stability, DSF; 100 µM): 0.18 °C

COc1ccc(OCC(=O)N[C@@H](Cc2c[nH]c3ccccc23)C(=O)OC(C)C)cc1
inhibition (P2RY14; cAMP, antagonist; HEK293; 0.1 µM): 85.6%

Cc1cc(O)c(-c2ccc([C@@H](C)CN(C)C)cc2)c2c1[nH]c(=O)c1sccc12
inhibition (Mitogen-activated protein kinase kinase kinase 1 (MAP3K1, Homo sapiens, UniProt Q13233); enzyme activity, inhibitor; 0.1 µM): 4.39%

COc1ccc2oc(-c3ccc4nc(N)oc4c3)c/c(=N\c3ccccc3NC(=O)CCN)c2c1
remaining binding (TGF-beta receptor type-1 (TGFBR1, Homo sapiens, UniProt P36897); binding; 1 µM): 111%

O=C(N[C@@H](Cc1c[nH]c2ccccc12)C(=O)O)c1ccco1
inhibition (P2RY14; cAMP, antagonist; HEK293; 0.1 µM): 73.6%

CCCCC(=O)Nc1ccc(-c2ccc3ncn(CCC)c(=O)c3c2)cn1
remaining binding (CDPK1; binding, competition with immobilised ligand; 0.5 µM): 100%

COC(=O)[C@H](Cc1c[nH]c2ccccc12)NC(=O)COc1ccc(C)cc1
inhibition (P2RY14; cAMP, antagonist; HEK293; 0.1 µM): -20%

CCN1CCN(c2cc(N3CCN(CC)CC3)nc(NCCNc3ccnc4cc(Cl)ccc34)n2)CC1
ΔTm (Nuclear receptor subfamily 4 group A member 2; thermal stability, DSF; 100 µM): -0.12 °C
